Here are results for six molecules from paper PMC2738612 (Biochemistry, 2009).

For test [1], the system named is gelatin (denatured type I collagen). As to the kind of experiment: Surface plasmon resonance binding to immobilized gelatin. To be noted: 1 µM analyte, Biacore buffer pH 7.4; compared to WT CBD. Further details: species or system rat. (In general: Surface plasmon resonance follows binding to a sensor surface in real time, without labels.)
The test system of a further test is native type I collagen. The experiment in a line: Surface plasmon resonance binding to immobilized native type I collagen. Further details: species or system rat. To be noted: 1 µM analyte, Biacore buffer pH 7.4; compared to WT CBD. The essentials: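 Native non-pepsin-treated acid-soluble rat tail type I collagen in 10 mM sodium acetate, pH 4.5, was amine-coupled to EDC/NHS-activated CM5 chips at ~3000 RU, then ethanolamine-blocked; an uncoated flow cell served as control. Analytes at 1 µM in 10 mM HEPES, 150 mM NaCl, 0.005% P20, pH 7.4, flowed at 5 µl/min for 6 min. RU were averaged over 5 s before injection end. Chips were regenerated with 6 M guanidine-HCl, with WT CBD run at the start and end of each series.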

B1: E^321A: rCBD variant, single-point alanine substitution at E^321, module 2 (protein)
chain: APSPIIKFPGDVAPKTDKELAVQYLNTFYGCPKESCNLFVLKDTLKKMQKFFGLPQTGDLDQNTIETMRKPRCGNPDVANYNFFPRKPKWDKNQITYRIIGYTPDLDPETVDDAFARAFQVWSDVTPLRFSRIHDGEADIMINFGRWEHGDGYPFDGKDGLLAHAFAPGTGVGGDSHFDDDELWTLGEGQVVRVKYGNADGEYCKFPFLFNGKEYNSCTDTGRSDGFLWCSTTYNFEKDGKYGFCPHEALFTMGGNAEGQPCKFPFRFQGTSYDSCTTEGRTDGYRWCGTTADYDRDKKYGFCPETAMSTVGGNSEGAPCVFPFTFLGNKYESCTSAGRSDGKMWCATTANYDDDRKWGFCPDQGYSLFLVAAHEFGHAMGLEHSQDPGALMAPIYTYTKNFRLSQDDIKGIQELYGASPDIDLGTGPTPTLGPVTPEICKQDIVFDGIAQIRGEIFFFKDRFIWRTVTPRDKPMGPLLVATFWPELPEKIDAVYEAPQEEKAVFFAGNEYWIYSASTLERGYPKPLTSLGLPPDVQRVDAAFNWSKNKKTYIFAGDKFWRYNEVKKKMDPGFPKLIADAWNAIPDNLDAVVDLQGGGHSYFFKGAYYLKLENQSLKSVKFGSIKSDWLGC
modifications: biotinylated for the microwell assay; left off: His tag, end not stated, state not stated
Regarding B1, the “binding to gelatin / denatured type I collagen (SPR, RU)” value in test [1] is recorded as “no reduction in collagen-binding”. The “binding to native type I collagen (SPR, RU)” value with native type I collagen is recorded as “no reduction in collagen-binding”.

B2: Y^323A: rCBD variant, single-point alanine substitution at Y^323, module 2 (protein)
chain: APSPIIKFPGDVAPKTDKELAVQYLNTFYGCPKESCNLFVLKDTLKKMQKFFGLPQTGDLDQNTIETMRKPRCGNPDVANYNFFPRKPKWDKNQITYRIIGYTPDLDPETVDDAFARAFQVWSDVTPLRFSRIHDGEADIMINFGRWEHGDGYPFDGKDGLLAHAFAPGTGVGGDSHFDDDELWTLGEGQVVRVKYGNADGEYCKFPFLFNGKEYNSCTDTGRSDGFLWCSTTYNFEKDGKYGFCPHEALFTMGGNAEGQPCKFPFRFQGTSYDSCTTEGRTDGYRWCGTTEDADRDKKYGFCPETAMSTVGGNSEGAPCVFPFTFLGNKYESCTSAGRSDGKMWCATTANYDDDRKWGFCPDQGYSLFLVAAHEFGHAMGLEHSQDPGALMAPIYTYTKNFRLSQDDIKGIQELYGASPDIDLGTGPTPTLGPVTPEICKQDIVFDGIAQIRGEIFFFKDRFIWRTVTPRDKPMGPLLVATFWPELPEKIDAVYEAPQEEKAVFFAGNEYWIYSASTLERGYPKPLTSLGLPPDVQRVDAAFNWSKNKKTYIFAGDKFWRYNEVKKKMDPGFPKLIADAWNAIPDNLDAVVDLQGGGHSYFFKGAYYLKLENQSLKSVKFGSIKSDWLGC
modifications: biotinylated for the microwell assay; left off: His tag, end not stated, state not stated
Regarding B2, in test [1], the “binding to gelatin / denatured type I collagen (SPR, RU)” value was “strong reduction in binding”. In addition, the “binding to native type I collagen (SPR, RU)” value in the test on native type I collagen is given as “strong reduction in binding”.

B3: F^280A: rCBD variant, single-point alanine substitution at F^280, negative control (protein)
chain: APSPIIKFPGDVAPKTDKELAVQYLNTFYGCPKESCNLFVLKDTLKKMQKFFGLPQTGDLDQNTIETMRKPRCGNPDVANYNFFPRKPKWDKNQITYRIIGYTPDLDPETVDDAFARAFQVWSDVTPLRFSRIHDGEADIMINFGRWEHGDGYPFDGKDGLLAHAFAPGTGVGGDSHFDDDELWTLGEGQVVRVKYGNADGEYCKFPFLFNGKEYNSCTDTGRSDGFLWCSTTYNFEKDGKYGFCPHEALATMGGNAEGQPCKFPFRFQGTSYDSCTTEGRTDGYRWCGTTEDYDRDKKYGFCPETAMSTVGGNSEGAPCVFPFTFLGNKYESCTSAGRSDGKMWCATTANYDDDRKWGFCPDQGYSLFLVAAHEFGHAMGLEHSQDPGALMAPIYTYTKNFRLSQDDIKGIQELYGASPDIDLGTGPTPTLGPVTPEICKQDIVFDGIAQIRGEIFFFKDRFIWRTVTPRDKPMGPLLVATFWPELPEKIDAVYEAPQEEKAVFFAGNEYWIYSASTLERGYPKPLTSLGLPPDVQRVDAAFNWSKNKKTYIFAGDKFWRYNEVKKKMDPGFPKLIADAWNAIPDNLDAVVDLQGGGHSYFFKGAYYLKLENQSLKSVKFGSIKSDWLGC
modifications: biotinylated for the microwell assay; left off: His tag, end not stated, state not stated
Consider B3, for which, in test [1], the “binding to gelatin / denatured type I collagen (SPR, RU)” value is recorded as “no reduction in collagen-binding”. In addition, the “binding to native type I collagen (SPR, RU)” value in the test on native type I collagen is “no reduction in collagen-binding”.

B4: E^361A: rCBD variant, single-point alanine substitution at E^361, negative control (protein)
chain: APSPIIKFPGDVAPKTDKELAVQYLNTFYGCPKESCNLFVLKDTLKKMQKFFGLPQTGDLDQNTIETMRKPRCGNPDVANYNFFPRKPKWDKNQITYRIIGYTPDLDPETVDDAFARAFQVWSDVTPLRFSRIHDGEADIMINFGRWEHGDGYPFDGKDGLLAHAFAPGTGVGGDSHFDDDELWTLGEGQVVRVKYGNADGEYCKFPFLFNGKEYNSCTDTGRSDGFLWCSTTYNFEKDGKYGFCPHEALFTMGGNAEGQPCKFPFRFQGTSYDSCTTEGRTDGYRWCGTTEDYDRDKKYGFCPETAMSTVGGNSEGAPCVFPFTFLGNKYASCTSAGRSDGKMWCATTANYDDDRKWGFCPDQGYSLFLVAAHEFGHAMGLEHSQDPGALMAPIYTYTKNFRLSQDDIKGIQELYGASPDIDLGTGPTPTLGPVTPEICKQDIVFDGIAQIRGEIFFFKDRFIWRTVTPRDKPMGPLLVATFWPELPEKIDAVYEAPQEEKAVFFAGNEYWIYSASTLERGYPKPLTSLGLPPDVQRVDAAFNWSKNKKTYIFAGDKFWRYNEVKKKMDPGFPKLIADAWNAIPDNLDAVVDLQGGGHSYFFKGAYYLKLENQSLKSVKFGSIKSDWLGC
modifications: biotinylated for the microwell assay; left off: His tag, end not stated, state not stated
Take B4: the “binding to gelatin / denatured type I collagen (SPR, RU)” value in test [1] is listed as “no reduction in collagen-binding”. Also, the “binding to native type I collagen (SPR, RU)” value in the test with native type I collagen is recorded as “no reduction in collagen-binding”.

B5: F^297A: rCBD variant, single-point alanine substitution at F^297, module 2 (protein)
chain: APSPIIKFPGDVAPKTDKELAVQYLNTFYGCPKESCNLFVLKDTLKKMQKFFGLPQTGDLDQNTIETMRKPRCGNPDVANYNFFPRKPKWDKNQITYRIIGYTPDLDPETVDDAFARAFQVWSDVTPLRFSRIHDGEADIMINFGRWEHGDGYPFDGKDGLLAHAFAPGTGVGGDSHFDDDELWTLGEGQVVRVKYGNADGEYCKFPFLFNGKEYNSCTDTGRSDGFLWCSTTYNFEKDGKYGFCPHEALFTMGGNAEGQPCKFPFRAQGTSYDSCTTEGRTDGYRWCGTTEDYDRDKKYGFCPETAMSTVGGNSEGAPCVFPFTFLGNKYESCTSAGRSDGKMWCATTANYDDDRKWGFCPDQGYSLFLVAAHEFGHAMGLEHSQDPGALMAPIYTYTKNFRLSQDDIKGIQELYGASPDIDLGTGPTPTLGPVTPEICKQDIVFDGIAQIRGEIFFFKDRFIWRTVTPRDKPMGPLLVATFWPELPEKIDAVYEAPQEEKAVFFAGNEYWIYSASTLERGYPKPLTSLGLPPDVQRVDAAFNWSKNKKTYIFAGDKFWRYNEVKKKMDPGFPKLIADAWNAIPDNLDAVVDLQGGGHSYFFKGAYYLKLENQSLKSVKFGSIKSDWLGC
modifications: biotinylated for the microwell assay; left off: His tag, end not stated, state not stated
Take B5: in test [1], the “binding to gelatin / denatured type I collagen (SPR, RU)” value is given as “strong reduction in binding”. Besides, the “binding to native type I collagen (SPR, RU)” value in the test with native type I collagen is recorded as “strong reduction in binding”.

B6: Y^302A: rCBD variant, single-point alanine substitution at Y^302, module 2 (protein)
chain: APSPIIKFPGDVAPKTDKELAVQYLNTFYGCPKESCNLFVLKDTLKKMQKFFGLPQTGDLDQNTIETMRKPRCGNPDVANYNFFPRKPKWDKNQITYRIIGYTPDLDPETVDDAFARAFQVWSDVTPLRFSRIHDGEADIMINFGRWEHGDGYPFDGKDGLLAHAFAPGTGVGGDSHFDDDELWTLGEGQVVRVKYGNADGEYCKFPFLFNGKEYNSCTDTGRSDGFLWCSTTYNFEKDGKYGFCPHEALFTMGGNAEGQPCKFPFRFQGTSADSCTTEGRTDGYRWCGTTEDYDRDKKYGFCPETAMSTVGGNSEGAPCVFPFTFLGNKYESCTSAGRSDGKMWCATTANYDDDRKWGFCPDQGYSLFLVAAHEFGHAMGLEHSQDPGALMAPIYTYTKNFRLSQDDIKGIQELYGASPDIDLGTGPTPTLGPVTPEICKQDIVFDGIAQIRGEIFFFKDRFIWRTVTPRDKPMGPLLVATFWPELPEKIDAVYEAPQEEKAVFFAGNEYWIYSASTLERGYPKPLTSLGLPPDVQRVDAAFNWSKNKKTYIFAGDKFWRYNEVKKKMDPGFPKLIADAWNAIPDNLDAVVDLQGGGHSYFFKGAYYLKLENQSLKSVKFGSIKSDWLGC
modifications: biotinylated for the microwell assay; left off: His tag, end not stated, state not stated
With B6, the “binding to gelatin / denatured type I collagen (SPR, RU)” value in test [1] is on record as “strong reduction in binding”. Also, in the test on native type I collagen, the “binding to native type I collagen (SPR, RU)” value is listed as “strong reduction in binding”.
